We go through three compounds from ChEMBL document CHEMBL1143833, “Concentration-dependent synergy and antagonism within a triple antifungal drug combination against Aspergillus species: analysis by a new response surface model” (Antimicrob Agents Chemother, 2007).

Holding throughout (assay type): functional, organism-based
One assay concerns Aspergillus fumigatus. In words: Antifungal activity against Aspergillus fumigatus by broth microdilution method. The method, boiled down: (§1)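 RPMI 1640 with L-glutamine, no bicarbonate, buffered to pH 7.0 with 0.165 M MOPS. Conidial inoculum added to thawed plates. Incubated 48 h at 37°C, 95% humidity, plates unstacked. MIC taken as the lowest concentration with no visible growth. Growth also read at OD405 against conidium-free backgrounds, expressed as % of drug-free control. Run three times on separate days.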
A general note: Dilution methods test growth across graded concentrations, often in twofold steps.

A further assay has as its system Aspergillus terreus. In words: Antifungal activity against Aspergillus terreus by broth microdilution method. Conditions: for EC50: pooled result: one value given for 3 cell lines, strains, targets or settings. The method, boiled down: as §1
Another assay concerns Aspergillus flavus. Kind of assay: Antifungal activity against Aspergillus flavus by broth microdilution method. In a few lines: as §1

Converted amounts (≈) assume the structure as drawn.

In the case of `CC[C@H](C)C[C@H](C)CCCCCCCCC(=O)N[C@H]1C[C@@H](O)[C@@H](NCCN)NC(=O)[C@@H]2[C@@H](O)CCN2C(=O)[C@H]([C@H](O)CCN)NC(=O)[C@H]([C@H](O)[C@@H](O)c2ccc(O)cc2)NC(=O)[C@@H]2C[C@@H](O)CN2C(=O)[C@H]([C@@H](C)O)NC1=O` [CASPOFUNGIN], the MIC with Aspergillus fumigatus, with Aspergillus terreus and against Aspergillus flavus was greater than 128 µg/mL throughout. Besides, in the assay with Aspergillus terreus, the EC50 (commonly the midpoint of the concentration-response curve) came out at 95.5 µg/mL (≈ 87.4 µM).

Take `C[C@@H]1[C@H](O)[C@@H](C)/C=C/C=C/C=C/C=C/C=C/C=C/C=C/[C@H](O[C@@H]2O[C@H](C)[C@@H](O)[C@H](N)[C@@H]2O)C[C@@H]2O[C@](O)(C[C@@H](O)C[C@@H](O)[C@H](O)CC[C@@H](O)C[C@@H](O)CC(=O)O[C@H]1C)C[C@H](O)[C@H]2C(=O)O` [AMPHOTERICIN B]: the MIC against Aspergillus fumigatus, in the assay on Aspergillus terreus and against Aspergillus flavus was 0.5 µg/mL (≈ 0.541 µM) in each case. In addition, the EC50 with Aspergillus terreus was 0.44 µg/mL (≈ 0.476 µM).

On to `C[C@@H](c1ncncc1F)[C@](O)(Cn1cncn1)c1ccc(F)cc1F` [VORICONAZOLE], for which the minimum inhibitory concentration (MIC) against Aspergillus fumigatus, in the assay with Aspergillus terreus and against Aspergillus flavus was 0.25 µg/mL (≈ 0.716 µM) in each case. Further, the EC50 in the assay on Aspergillus terreus came to 0.23 µg/mL (≈ 0.658 µM).
